From ChEMBL document CHEMBL1127449, “An investigation of desferrithiocin metabolism” (J Med Chem, 1994) come the findings set out here.

Type in all cases: ADME
Data set [1] in a line: Tested for the half life period at the pH of 7.2; Stable. Particulars: pH 7.2. The method, boiled down: (§1)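 Hydrolysis followed by HPLC at 37 °C: 2 mM solutions in phosphate mobile phase B with 4 mM 2,6-lutidine as internal standard, pH set to 2.5 or 7.2 with HCl or KOH. Reverse-phase gradient of acetonitrile/mobile phase B, detection at 250 nm. Half-life derived from disappearance over time. For fast pH 7.2 conversion, acidic solution brought to 7.2 then back to 2.5 (<1 min).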

The nature of data set [2]: Tested for the half life period at the pH of 2.5. The following applies: pH 2.5. The method, boiled down:
as §1

Data set [3] in a line: Tested for the half life period at the pH of 2.5; Stable. Particulars: pH 2.5. The method, boiled down:
as §1

Data set [4] can be described thus: Tested for the half life period at the pH of 7.2. Particulars: pH 7.2. Put shortly:
as §1

As to “deaza-desmethyl-DFT complex with iron (III)”, the T1/2 result in data set [1] was “Stable”; in data set [2], over 480 h.

As usually defined, the half-life is how long it takes for the measured level to halve. Low readings indicate fast loss, high ones slow loss. For the compound `O=C(O)[C@@H]1CSC(c2ncccc2O)=N1`, the T1/2 entry in data set [1] is “Stable”. In data set [2], this compound had a half-life of 8.74 h.

Regarding `O=C(N[C@@H](CS)C(=O)O)c1ccccc1O`, the T1/2 result in data set [1] and in data set [3] was “Stable” each time.

On to `O=C(O)[C@@H]1CSC(c2ccccc2O)=N1`, for which the T1/2 result in data set [1] is “Stable”. This compound showed a half-life in data set [2] of 31.7 h.

Consider `C[C@]1(C(=O)O)CSC(c2ncccc2O)=N1` [DESFERRITHIOCIN], for which the T1/2 result in data set [1] is recorded as “Stable”. In data set [2], this compound had a half-life of 18.6 h.

`N[C@@H](CSC(=O)c1ccccc1O)C(=O)O`: the half-life is under 1 min in data set [4] and 4.18 h in data set [2].
